Here are results for ten molecules from ChEMBL document CHEMBL1932986, “Synthesis and in vitro antimycobacterial activity of compounds derived from (R)- and (S)-2-amino-1-butanol - The crucial role of the configuration” (Eur J Med Chem, 2012).

As usually defined, the MIC is the smallest concentration in the dilution series that meets the test's criterion for growth inhibition. Low readings indicate inhibition by little substance, high ones a need for much substance.

Converted amounts (≈) assume the structure as drawn. The source made the active and inactive calls. A value given as a limit tells only on which side of the number the result lay.

What all share (format): functional
For one test, the system named is Bacillus cereus. Briefly: Antibacterial activity against Bacillus cereus ATCC 11778 at 50 mg/ml after 24 hrs by agar diffusion test. The following applies: for zone of inhibition at 50000 µg/mL: ATCC 11778, 24 h, read-out: DIZ. In short, it runs like this:
(§1)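 Agar diffusion: wells in agar filled with […] DMSO solution of compound at various concentrations; diameter of clear zone around application point measured. Bacteria grown 24 h at 37 °C on nutrient agar. Compounds first screened at 50 mg/ml; those active then tested at lower concentrations. Bracketed value = lowest concentration (mg/ml) giving zone >11 mm, reported only if activity retained at ≤1.25 mg/ml.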
For orientation: Agar diffusion results depend on both activity and mobility in agar.

For the next test, the system named is Acinetobacter johnsonii. The test can be described thus: Antibacterial activity against Acinetobacter johnsonii ATCC 17909 at 50 mg/ml after 24 hrs by agar diffusion test. Conditions: for zone of inhibition at 50000 µg/mL: ATCC 17909, 24 h, read-out: DIZ. In short, it runs like this:
as §1

For another test, the system named is Bacillus mycoides. Briefly: Antibacterial activity against Bacillus mycoides DSMZ 274 at 50 mg/ml after 24 hrs by agar diffusion test. The following applies: for zone of inhibition at 50000 µg/mL: DSMZ 274, 24 h, read-out: DIZ. Put shortly: as §1
In the next test the test system is Penicillium chrysogenum. Briefly: Antifungal activity against Penicillium chrysogenum CECT 2802 at 50 mg/ml after 72 hrs by agar diffusion test. The following applies: for zone of inhibition at 50000 µg/mL: CECT 2802, 72 h, read-out: DIZ. In short, it runs like this: (§2)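 Agar diffusion: yeasts grown on yeast peptone dextrose agar and fungi on potato dextrose agar. Wells are filled with […] of compound solution in DMSO at various concentrations, and the clear-zone diameter is measured. Bracketed values give the lowest concentration (mg/ml) that produces a zone >11 mm. A first screen is run at 50 mg/ml.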

In another test the test system is Staphylococcus aureus. Briefly: Antibacterial activity against Staphylococcus aureus NRRL B 313 at 50 mg/ml after 24 hrs by agar diffusion test. The following applies: for zone of inhibition at 50000 µg/mL: NRRL B 313, 24 h, read-out: DIZ. Put shortly:
(§3)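 Agar diffusion: bacteria grown 24 h at 37 °C on nutrient agar. Wells in the agar are filled with […] of compound solution in DMSO at various concentrations. The diameter of the clear zone around the application point is measured. Bracketed values give the lowest concentration (mg/ml) that produces a zone >11 mm. A first screen is run at 50 mg/ml.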

Another test relates to Escherichia coli. Briefly: Antibacterial activity against Escherichia coli ATCC 8739 at 50 mg/ml after 24 hrs by agar diffusion test. Conditions: for zone of inhibition at 50000 µg/mL: ATCC 8739, 24 h, read-out: DIZ. In short, it runs like this: as §1
The test system of a further test is Saccharomyces cerevisiae. Briefly: Antifungal activity against Saccharomyces cerevisiae ATCC 9763 at 50 mg/ml after 72 hrs by agar diffusion test. Conditions: for zone of inhibition at 50000 µg/mL: ATCC 9763, 72 h, read-out: DIZ. In short, it runs like this:
as §2

Test [1] concerns Micrococcus luteus. The test can be described thus: Antibacterial activity against Sarcina lutea ATCC 9341 at 50 mg/ml after 24 hrs by agar diffusion test. The following applies: for zone of inhibition at 50000 µg/mL: ATCC 9341, 24 h, read-out: DIZ. In short, it runs like this: as §3
The subject of a further test is Priestia megaterium. Briefly: Antibacterial activity against Bacillus megaterium NRRL 1353895 at 50 mg/ml after 24 hrs by agar diffusion test. Conditions: for zone of inhibition at 50000 µg/mL: NRRL 1353895, 24 h, read-out: DIZ. In short, it runs like this: as §1
In a further test the test system is Bacillus. Briefly: Antibacterial activity against Bacillus idosus B 241 at 50 mg/ml after 24 hrs by agar diffusion test. Conditions: for zone of inhibition at 50000 µg/mL: B 241, 24 h, read-out: DIZ. Put shortly:
as §1

The next test concerns Bacillus subtilis. Briefly: Antibacterial activity against Bacillus subtilis ATCC 6633 at 50 mg/ml after 24 hrs by agar diffusion test. The following applies: for zone of inhibition at 50000 µg/mL: ATCC 6633, 24 h, read-out: DIZ. In short, it runs like this: as §1
Test [2] has as its system Micrococcus luteus. Briefly: Antibacterial activity against Micrococcus luteus ATCC 9631 at 50 mg/ml after 24 hrs by agar diffusion test. Conditions: for zone of inhibition at 50000 µg/mL: ATCC 9631, 24 h, read-out: DIZ. In short, it runs like this:
as §1

In test [3] the test system is Mycobacterium tuberculosis. The test can be described thus: Antimycobacterial activity against Mycobacterium tuberculosis H37Rv after 45 days. Put shortly:
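Canetti proportion method. Compound in DMSO is added to Löwenstein–Jensen egg medium before coagulation (30 min, 85 °C), tested at three levels plus a lower one where needed. Tubes are inoculated with H37Rv at 10⁵ cells/ml and incubated 45 days at 37 °C. Colony counts versus drug-free control give percentage inhibition.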

A further test concerns Candida tropicalis. The test can be described thus: Antifungal activity against Candida tropicalis ATCC 20336 at 50 mg/ml after 72 hrs by agar diffusion test. Conditions: for zone of inhibition at 50000 µg/mL: ATCC 20336, 72 h, read-out: DIZ. Put shortly:
as §2

As to `CC[C@H](CO)NCc1ccc2ccccc2c1`, the zone of inhibition at 50000 µg/mL was 14 mm with Bacillus cereus; 17 mm in the test with Acinetobacter johnsonii; 17 mm in the test on Bacillus mycoides; 35 mm in the test with Penicillium chrysogenum; 19 mm in the test with Staphylococcus aureus; 22 mm with Escherichia coli. The zone of inhibition at 50000 µg/mL in the test on Saccharomyces cerevisiae is 10 mm; in the test on Micrococcus luteus [1] it was 17 mm; with Priestia megaterium, 17 mm; with Bacillus it was 19 mm; with Bacillus subtilis it was 19 mm; in the test with Micrococcus luteus [2] it was 19 mm. Moreover, the zone of inhibition at 50000 µg/mL with Candida tropicalis was determined as 10 mm. In test [3], this molecule gave an MIC of over 21.8 µM.
On to `CC[C@H](CO)NCc1ccc(-n2ccnc2)cc1`, for which the zone of inhibition at 50000 µg/mL in the test on Bacillus cereus was found to be 13 mm; with Acinetobacter johnsonii it was 18 mm; with Bacillus mycoides it was 18 mm; in the test with Penicillium chrysogenum, 12 mm; in the test with Staphylococcus aureus it was 16 mm; with Micrococcus luteus [1], 18 mm. For the same molecule, the zone of inhibition at 50000 µg/mL worked out at 16 mm with Bacillus, 12 mm in the test with Bacillus subtilis and 16 mm with Micrococcus luteus [2]. Besides, the “diameter of the inhibition zone (DIZ)” value in the test on Escherichia coli, with Saccharomyces cerevisiae, in the test on Priestia megaterium and with Candida tropicalis was “inactive” throughout. Besides, in [3], the MIC was determined as 20.4 µM (≈ 5 µg/mL).
With `CC[C@@H]1COc2cc3ccccc3c(=O)n21`, the zone of inhibition at 50000 µg/mL in the test on Bacillus cereus worked out at 18 mm; with Acinetobacter johnsonii, 10 mm; in the test with Bacillus mycoides, 15 mm; with Penicillium chrysogenum it was 35 mm; in the test on Staphylococcus aureus it was 12 mm; with Escherichia coli, 0 mm. The zone of inhibition at 50000 µg/mL with Saccharomyces cerevisiae worked out at 11 mm; with Micrococcus luteus [1], 13 mm; with Priestia megaterium, 13 mm; in the test on Bacillus, 15 mm; in the test with Micrococcus luteus [2], 15 mm; in the test with Candida tropicalis, 20 mm. In the test on Bacillus subtilis, the “diameter of the inhibition zone (DIZ)” value is “inactive”. For the same molecule, it took 23.2 µM (≈ 5 µg/mL) to inhibit growth in test [3] (MIC).
Take `CC[C@H](CO)NC(c1ccccc1)(c1ccccc1)c1ccccc1`: the “diameter of the inhibition zone (DIZ)” value in the test on Bacillus cereus, in the test on Acinetobacter johnsonii, with Bacillus mycoides, with Penicillium chrysogenum, in the test on Staphylococcus aureus and with Escherichia coli was “inactive” each time. Moreover, the “diameter of the inhibition zone (DIZ)” value in the test on Saccharomyces cerevisiae, in the test on Micrococcus luteus [1], with Priestia megaterium, in the test on Bacillus, in the test on Micrococcus luteus [2] and with Candida tropicalis was “inactive” each time. In addition, the zone of inhibition at 50000 µg/mL with Bacillus subtilis came to 12 mm. In [3], this molecule displayed an MIC of over 15.1 µM.
As for `CC[C@H](CO)NC1c2ccccc2-c2ccccc21`, the “diameter of the inhibition zone (DIZ)” value in the test with Bacillus cereus and with Bacillus subtilis was “inactive” throughout. The zone of inhibition at 50000 µg/mL was determined as 16 mm in the test with Acinetobacter johnsonii; 17 mm with Bacillus mycoides; 20 mm in the test on Penicillium chrysogenum; 12 mm in the test on Staphylococcus aureus; 12 mm in the test on Escherichia coli; 22 mm in the test on Saccharomyces cerevisiae. The zone of inhibition at 50000 µg/mL was found to be 17 mm with Micrococcus luteus [1]; 22 mm in the test with Priestia megaterium; 15 mm with Bacillus; 17 mm in the test with Micrococcus luteus [2]; 17 mm in the test on Candida tropicalis. In addition, the MIC in test [3] was found to be 19.7 µM (≈ 5 µg/mL).
As for `CC[C@H](CO)NC(=O)c1cccc2ccccc12`, the “diameter of the inhibition zone (DIZ)” value in the test on Bacillus cereus, in the test on Acinetobacter johnsonii, in the test on Bacillus mycoides, in the test on Penicillium chrysogenum, in the test on Staphylococcus aureus and in the test on Escherichia coli was “inactive” each time. For the same molecule, the “diameter of the inhibition zone (DIZ)” value with Saccharomyces cerevisiae, in the test with Micrococcus luteus [1], with Priestia megaterium, with Bacillus, in the test on Bacillus subtilis and in the test on Micrococcus luteus [2] was “inactive” in each case. Also, the “diameter of the inhibition zone (DIZ)” value in the test on Candida tropicalis was “inactive”. This molecule came in with an MIC in [3] of over 20.6 µM.
As to `CC[C@H](CO)NC(=O)Nc1cccc2ccccc12`, the “diameter of the inhibition zone (DIZ)” value in the test with Bacillus cereus, with Acinetobacter johnsonii, in the test with Bacillus mycoides, with Penicillium chrysogenum, in the test with Staphylococcus aureus and in the test with Escherichia coli was “inactive” throughout. Further, the “diameter of the inhibition zone (DIZ)” value with Saccharomyces cerevisiae, in the test on Micrococcus luteus [1], in the test with Priestia megaterium, in the test on Bacillus, with Bacillus subtilis and with Micrococcus luteus [2] was “inactive” in each case. Further, the “diameter of the inhibition zone (DIZ)” value in the test on Candida tropicalis was “inactive”. The same molecule gave an MIC in test [3] of over 19.4 µM.
With `CC[C@H](CO)NCc1ccc2ccc3cccc4ccc1c2c34`, the zone of inhibition at 50000 µg/mL in the test with Bacillus cereus is 14 mm; in the test on Acinetobacter johnsonii, 14 mm; with Bacillus mycoides, 15 mm; with Penicillium chrysogenum, 14 mm; in the test with Staphylococcus aureus, 13 mm; with Saccharomyces cerevisiae, 35 mm. The zone of inhibition at 50000 µg/mL with Micrococcus luteus [1] came to 13 mm; in the test on Priestia megaterium, 13 mm; in the test on Bacillus, 30 mm; with Bacillus subtilis, 14 mm; in the test with Micrococcus luteus [2], 14 mm; in the test on Candida tropicalis, 40 mm. For the same molecule, the “diameter of the inhibition zone (DIZ)” value in the test with Escherichia coli is “inactive”. In [3], this molecule showed an MIC of 16.5 µM (≈ 5 µg/mL).
With `CC[C@H](CO)N1C(=O)c2cccc3cccc(c23)C1=O`, the “diameter of the inhibition zone (DIZ)” value with Bacillus cereus, with Acinetobacter johnsonii, in the test on Bacillus mycoides, in the test with Staphylococcus aureus, with Escherichia coli and with Saccharomyces cerevisiae was “inactive” each time. The “diameter of the inhibition zone (DIZ)” value in the test with Micrococcus luteus [1], in the test on Priestia megaterium, in the test on Bacillus, with Bacillus subtilis, in the test with Micrococcus luteus [2] and in the test with Candida tropicalis was “inactive” each time. Also, the zone of inhibition at 50000 µg/mL in the test on Penicillium chrysogenum turned out to be 10 mm. The MIC in [3] was over 18.6 µM.
For `CC[C@H](CO)N1C(=O)C=C(C)C1=O`, the zone of inhibition at 50000 µg/mL with Bacillus cereus amounted to 28 mm; in the test with Acinetobacter johnsonii, 21 mm; in the test with Bacillus mycoides it was 24 mm; in the test with Penicillium chrysogenum, 25 mm; in the test with Staphylococcus aureus, 20 mm; in the test on Escherichia coli, 32 mm. Besides, the zone of inhibition at 50000 µg/mL in the test on Saccharomyces cerevisiae was determined as 21 mm; in the test on Micrococcus luteus [1], 21 mm; in the test with Priestia megaterium it was 20 mm; with Bacillus it was 23 mm; in the test with Bacillus subtilis, 21 mm; in the test with Micrococcus luteus [2], 22 mm. In addition, the zone of inhibition at 50000 µg/mL in the test with Candida tropicalis was determined as 20 mm. In test [3], this molecule displayed an MIC of 27.3 µM (≈ 5 µg/mL).
